{
  "source": "paper PMC9804870",
  "about": "(Clinical Pharmacology in Drug Development, 2022)",
  "key": {"[1]": {"test_system": "BTK", "settings": "cited from earlier work"}, "[2]": {"settings": "high permeability, low solubility; reduced solubility at higher pH; cited from earlier work"}, "[3]": {"settings": "dose range of 75–250 mg; dose‐proportional; cited from earlier work"}, "[4]": {"test": "Study 1", "type": "in vivo", "settings": "human, plasma, oral, 100 mg", "how_it_was_run": "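Healthy subjects, four-sequence crossover: 100 mg tablet or capsule fasted (>10 h). Period 3: tablet 30 min after high-fat meal (800–1000 calories), or fasted 2 h after 20 mg PPI following PPI 20 mg BID days −3 to −1. Plasma sampled predose to 24 h. Parent and metabolite by LC-MS/MS (1–1000, 5–5000 ng/mL). t½ noncompartmental (linear up log down).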"}, "[5]": {"test_system": "gastric pH", "settings": "cited from earlier work"}, "[6]": {"test_system": "CYP3A", "settings": "has been reported; ref not given; cited from earlier work"}},
  "data": [
    {"compound": "CC#CC(=O)NCCCC(=O)c1nc(-c2ccc(C(=O)Nc3ccccn3)cc2)c2c(N)nccn12", "note": "[ACP‐5862]", "values": [
      {"measurement": "Potency with respect to BTK inhibition, less than acalabrutinib", "setting": "[1]", "result": 50, "unit": "%"}
    ]},
    {"compound": "CC#CC(=O)N1CCC[C@H]1c1nc(-c2ccc(C(=O)Nc3ccccn3)cc2)c2c(N)nccn12", "note": "[Acalabrutinib]", "values": [
      {"measurement": "Biopharmaceutical Classification System class", "setting": "[2]", "result": "class II"},
      {"measurement": "Dose linearity of pharmacokinetics", "setting": "[3]", "result": "linear pharmacokinetics"},
      {"measurement": "half-life", "setting": "[4]", "result": "120 to 180", "unit": "min"}
    ]},
    {"compound": "COCCCOc1ccnc(C[S+]([O-])c2nc3ccccc3[nH]2)c1C", "note": "(stereo not shown) [Rabeprazole]", "values": [
      {"measurement": "Time needed to achieve maximum suppression of gastric pH", "setting": "[5]", "result": 3, "unit": "days"},
      {"measurement": "CYP3A inhibition in vitro", "setting": "[6]", "result": "weak inhibitor"}
    ]},
    {"compound": "COc1ccc2[nH]c([S+]([O-])Cc3ncc(C)c(OC)c3C)nc2c1", "note": "(stereo not shown) [omeprazole]", "values": [
      {"measurement": "Time needed to achieve maximum suppression of gastric pH", "setting": "[5]", "result": 5, "unit": "days"}
    ]}
  ]
}
